According to ChEMBL document CHEMBL1131239, “Orally active benzamide antipsychotic agents with affinity for dopamine D2, serotonin 5-HT1A, and adrenergic alpha1 receptors” (J Med Chem, 1998):

system: Rattus norvegicus; test: (§1) compound was tested for antipsychotic activity by conditioned avoidance response(CAR) assay in rats with a pretreatment period of 30 min upon intra peritoneal administration at a concentration of 15 mg/kg.; type: functional; details: not given

Going from `CC(C)Oc1ccccc1N1CCN(Cc2cccc(C(=O)NC3CCCCC3)c2)CC1` to `CC(C)Oc1ccccc1N1CCN(Cc2cccc(C(=O)Nc3ccc(F)cc3)c2)CC1`, the inhibition in vivo at 15 mg/kg rises from -86.2% to -2.5%.

Going from `O=C(c1cccc(CN2CCN(c3ccccc3F)CC2)c1)N1CCCCC1` to `CCCc1ccccc1N1CCN(Cc2cccc(C(=O)N3CCCCC3)c2)CC1`, the inhibition in vivo at 15 mg/kg rises from -84.3% to -0.7%.

First: O=C(c1cccc(CN2CCN(c3cccc([N+](=O)[O-])c3)CC2)c1)N1CCCCC1
Second: O=C(c1cccc(CN2CCN(c3cccc(C(F)(F)F)c3)CC2)c1)N1CCCCC1
The inhibition in vivo at 15 mg/kg of the first is lower: -77.7% for the first, -71.6% for the second.

`CCCCN(CCCC)C(=O)c1cccc(CN2CCN(c3ccccc3OC(C)C)CC2)c1` gave an inhibition in vivo at 15 mg/kg of -5.6%.

system: Rattus norvegicus; test: as §1; type: functional; details: not given
Summary of the method: (§2)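 Trained rats (N = 4) were run in 1-h sessions on two consecutive days, with the experimenter blind to drug and dose. Fed rats had food and water until placed in the test chambers. Fasted rats had no food overnight before the experiment.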

First: CC(C)Oc1ccccc1N1CCN(Cc2cccc(C(=O)N3CCCCC3=O)c2)CC1
Second: CC(C)Oc1ccccc1N1CCN(C(C)c2cccc(C(=O)N3CCCCC3)c2)CC1 (configuration not stated)
The inhibition in vivo at 15 mg/kg of the first is lower: -92.4% for the first, -7.1% for the second.

`CC(C)Oc1ccccc1N1CCN(CCCCc2ccc(C(=O)N3CCCCC3)cc2)CC1` gave an inhibition in vivo at 15 mg/kg of -95.3%.

system: Rattus norvegicus; test: compound was tested for antipsychotic activity by conditioned avoidance response(CAR) assay in rats with a pretreatment period of 60 min upon peroral administration at a concentration of 20 mg/kg.; type: functional; details: route oral

`O=C(c1cccc(CN2CCN(c3cccc(Cl)c3)CC2)c1)N1CCCCC1` was tested, and the inhibition in vivo at 20 mg/kg was -27.9%.

system: Rattus norvegicus; test: Percent catalepsy in male Spargue-Dawley rat at pretreatment time 60 mins and when administered ip at dose 50 mg/kg; type: functional; details: route intraperitoneal
Summary of the method: (§3)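 Catalepsy in rats, groups of five per drug treatment, scored blind to drug and dose. Each session included a saline or vehicle negative control and a haloperidol 2 mg/kg positive control. Deaths during the experiment were recorded in the catalepsy column as number dead out of five.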

`O=C(c1cccc(CN2CCN(c3cccc(Cl)c3)CC2)c1)N1CCCCC1` was tested, and the Catalepsy was 21.8%.

target: T1, 5-hydroxytryptamine receptor 1A (Rattus norvegicus, UniProt P19327); test: Compound was evaluated for its binding affinity against 5-hydroxytryptamine 1A receptor from rat cerebral cortex; type: tissue-based; details: not given
T1 sequence (P19327 whole entry): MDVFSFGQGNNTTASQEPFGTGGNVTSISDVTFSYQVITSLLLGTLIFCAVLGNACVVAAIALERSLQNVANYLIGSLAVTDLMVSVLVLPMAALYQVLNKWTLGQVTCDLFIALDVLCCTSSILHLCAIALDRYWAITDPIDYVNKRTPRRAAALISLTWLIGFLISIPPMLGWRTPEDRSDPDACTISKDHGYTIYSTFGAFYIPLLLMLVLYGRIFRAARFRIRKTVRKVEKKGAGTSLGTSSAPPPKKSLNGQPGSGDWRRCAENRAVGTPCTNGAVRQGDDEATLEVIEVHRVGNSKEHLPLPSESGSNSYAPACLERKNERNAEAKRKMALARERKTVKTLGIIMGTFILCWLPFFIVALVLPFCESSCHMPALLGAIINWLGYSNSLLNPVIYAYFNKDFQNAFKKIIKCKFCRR

Compared with `CC(C)Oc1ccccc1N1CCN(Cc2cccc(C(=S)N3CCCCC3)c2)CC1`, `CC(C)Oc1ccccc1N1CCN(Cc2cccc(C(=O)N3CCCCC3=O)c2)CC1` is 3.5-fold higher in Ki: 1.1 nM for the first, 3.9 nM for the second.

Compared with `CC(C)Oc1ccccc1N1CCN(Cc2cccc(C(=O)NC3CCCCC3)c2)CC1`, `CC(C)Oc1ccccc1N1CCN(Cc2cccc(C(=O)Nc3ccc(F)cc3)c2)CC1` is 2.7-fold higher in Ki: 4.1 nM for the first, 11 nM for the second. The first binds more tightly here.

Going from `O=C(c1cccc(CN2CCN(c3ccccc3F)CC2)c1)N1CCCCC1` to `CCCc1ccccc1N1CCN(Cc2cccc(C(=O)N3CCCCC3)c2)CC1`, the Ki falls from 16 nM to 9.1 nM (1.8-fold). The second binds more tightly here.

First: O=C(c1cccc(CN2CCN(c3cccc(Cl)c3)CC2)c1)N1CCCCC1
Second: O=C(c1cccc(CN2CCN(c3cccc([N+](=O)[O-])c3)CC2)c1)N1CCCCC1
The Ki of the first is 20-fold lower: 1.2 nM for the first, 24 nM for the second.

`CC(C)Oc1ccccc1C1(O)CCN(Cc2cccc(C(=O)N3CCCCC3)c2)CC1` and `CC(C)Oc1ccccc1N1CCN(C(C)c2cccc(C(=O)N3CCCCC3)c2)CC1` (configuration not stated) cannot be ordered by Ki: > 1000 nM for the first, > 1000 nM for the second.

First: O=C(c1cccc(CN2CCN(c3ccc4ccoc4c3)CC2)c1)N1CCCCC1
Second: O=C(c1cccc(CN2CCN(c3cccc(C(F)(F)F)c3)CC2)c1)N1CCCCC1
The Ki of the first is 11-fold lower: 0.21 nM for the first, 2.3 nM for the second.

In the case of `CCCCN(CCCC)C(=O)c1cccc(CN2CCN(c3ccccc3OC(C)C)CC2)c1`, the Ki is reported as 0.8 nM.

system: Rattus norvegicus; test: compound was tested for antipsychotic activity by conditioned avoidance response(CAR) assay in rats with a pretreatment period of 30 min upon peroral administration; type: functional; details: po; summary of the method: as §2

In the case of `CN1CCN(C2=Nc3cc(Cl)ccc3Nc3ccccc32)CC1` [CLOZAPINE], the ED50 is reported as 9.3 mg/kg.

system: Rattus norvegicus; test: compound was tested for antipsychotic activity by conditioned avoidance response(CAR) assay in rats with a pretreatment period of 30 min upon intra peritoneal administration at a concentration of 5 mg/kg.; type: functional; details: not given
Summary of the method: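 Rat conditioned avoidance test modified from Martin et al. Trained rats (N = 4) were run in 1-h sessions on two consecutive days. Fed animals had food and water until placed in the test chambers. Dosing was ip with 30 min pretreatment, and activity was expressed as percent inhibition at the stated dose.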

Going from `CC(C)Oc1ccccc1N1CCN(Cc2cccc(C(=S)N3CCCCC3)c2)CC1` to `CC(C)Oc1ccccc1N1CCN(Cc2cccc(C(=O)N3CCCCC3=O)c2)CC1`, the inhibition in vivo at 5 mg/kg rises from -71.6% to -11.2%.

Compared with `O=C(c1cccc(CN2CCN(CCO)CC2)c1)N1CCCCCC1`, `O=C(c1cccc(CN2CCN(c3cccc(Cl)c3)CC2)c1)N1CCCCC1` is lower in inhibition in vivo at 5 mg/kg: -2.1% for the first, -36.1% for the second.

Compared with `CC(C)Oc1ccccc1N1CCN(Cc2cccc(C(=O)NC3CCCCC3)c2)CC1`, `CC(C)Oc1ccccc1C1(O)CCN(Cc2cccc(C(=O)N3CCCCC3)c2)CC1` is higher in inhibition in vivo at 5 mg/kg: -17.6% for the first, 0.9% for the second.

Compared with `O=C(c1cccc(CN2CCN(c3cccc([N+](=O)[O-])c3)CC2)c1)N1CCCCC1`, `O=C(c1cccc(CN2CCN(c3cccc(C(F)(F)F)c3)CC2)c1)N1CCCCC1` is lower in inhibition in vivo at 5 mg/kg: -1.3% for the first, -3.7% for the second.

`O=C(c1cccc(CN2CCN(c3ccc4ccoc4c3)CC2)c1)N1CCCCC1` was tested, and the inhibition in vivo at 5 mg/kg was -82.4%.

system: Rattus norvegicus; test: Percent catalepsy in male Spargue-Dawley rat at pretreatment time 240 mins and when administered ip at dose 50 mg/kg; type: functional; details: route intraperitoneal; summary of the method: as §3

In the case of `O=C(c1cccc(CN2CCN(c3cccc(Cl)c3)CC2)c1)N1CCCCC1`, the Catalepsy is reported as 33.9%.

target: T2, Adrenergic receptor alpha-1 (Rattus norvegicus, UniProt P15823+P23944+P43140); test: Binding affinity against Alpha-1 adrenergic receptor from rat cerebral cortex; type: tissue-based; details: not given
T2 sequence (P15823 whole entry): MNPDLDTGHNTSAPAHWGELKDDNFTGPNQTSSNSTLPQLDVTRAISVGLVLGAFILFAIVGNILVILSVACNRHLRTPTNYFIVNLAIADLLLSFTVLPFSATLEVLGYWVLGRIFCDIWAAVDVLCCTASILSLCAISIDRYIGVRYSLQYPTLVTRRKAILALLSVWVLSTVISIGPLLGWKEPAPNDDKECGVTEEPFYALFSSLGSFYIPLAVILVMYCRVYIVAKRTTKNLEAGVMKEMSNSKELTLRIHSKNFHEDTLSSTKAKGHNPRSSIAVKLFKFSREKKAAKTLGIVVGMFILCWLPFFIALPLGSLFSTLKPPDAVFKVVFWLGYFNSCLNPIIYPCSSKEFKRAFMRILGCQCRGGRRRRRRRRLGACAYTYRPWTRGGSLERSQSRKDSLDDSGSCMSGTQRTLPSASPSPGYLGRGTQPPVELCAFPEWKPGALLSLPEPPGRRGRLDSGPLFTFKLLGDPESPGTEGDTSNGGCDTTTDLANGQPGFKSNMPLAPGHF
T2 sequence (P23944 whole entry): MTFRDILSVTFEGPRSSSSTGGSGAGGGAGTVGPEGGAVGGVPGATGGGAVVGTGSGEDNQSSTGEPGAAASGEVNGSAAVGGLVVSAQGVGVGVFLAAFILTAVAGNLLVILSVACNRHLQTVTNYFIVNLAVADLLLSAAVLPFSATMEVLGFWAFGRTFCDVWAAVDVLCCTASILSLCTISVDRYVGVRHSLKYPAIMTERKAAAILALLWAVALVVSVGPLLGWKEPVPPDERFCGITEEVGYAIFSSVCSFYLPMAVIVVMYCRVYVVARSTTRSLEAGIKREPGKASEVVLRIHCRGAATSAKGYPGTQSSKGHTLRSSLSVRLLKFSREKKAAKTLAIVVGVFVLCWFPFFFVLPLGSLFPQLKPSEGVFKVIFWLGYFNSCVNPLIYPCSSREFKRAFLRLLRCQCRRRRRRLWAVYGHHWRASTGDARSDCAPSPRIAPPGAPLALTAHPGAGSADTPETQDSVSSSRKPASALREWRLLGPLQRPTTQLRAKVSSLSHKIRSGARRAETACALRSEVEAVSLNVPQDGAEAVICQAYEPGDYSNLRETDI
T2 sequence (P43140 whole entry): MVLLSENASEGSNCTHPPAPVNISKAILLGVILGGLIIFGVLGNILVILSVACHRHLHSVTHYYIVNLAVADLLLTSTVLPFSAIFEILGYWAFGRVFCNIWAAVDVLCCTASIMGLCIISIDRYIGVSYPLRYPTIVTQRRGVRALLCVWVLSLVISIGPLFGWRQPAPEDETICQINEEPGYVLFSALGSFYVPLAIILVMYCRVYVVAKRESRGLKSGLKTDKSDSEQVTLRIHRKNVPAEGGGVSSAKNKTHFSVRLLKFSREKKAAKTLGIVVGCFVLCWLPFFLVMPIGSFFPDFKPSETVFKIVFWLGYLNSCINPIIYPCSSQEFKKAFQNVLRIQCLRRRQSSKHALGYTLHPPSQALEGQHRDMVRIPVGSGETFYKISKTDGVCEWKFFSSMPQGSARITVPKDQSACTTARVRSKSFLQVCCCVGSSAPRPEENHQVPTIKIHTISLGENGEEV

Compared with `CC(C)Oc1ccccc1N1CCN(Cc2cccc(C(=S)N3CCCCC3)c2)CC1`, `CC(C)Oc1ccccc1N1CCN(Cc2cccc(C(=O)N3CCCCC3=O)c2)CC1` is 2.8-fold higher in Ki: 2.3 nM for the first, 6.4 nM for the second.

Compared with `CC(C)Oc1ccccc1N1CCN(Cc2cccc(C(=O)NC3CCCCC3)c2)CC1`, `CC(C)Oc1ccccc1N1CCN(Cc2cccc(C(=O)Nc3ccc(F)cc3)c2)CC1` is 3.2-fold higher in Ki: 3.4 nM for the first, 11 nM for the second.

First: O=C(c1cccc(CN2CCN(c3ccccc3F)CC2)c1)N1CCCCC1
Second: CCCc1ccccc1N1CCN(Cc2cccc(C(=O)N3CCCCC3)c2)CC1
The Ki of the first is 1.7-fold higher: 27 nM for the first, 16 nM for the second.

Going from `O=C(c1cccc(CN2CCN(c3cccc(Cl)c3)CC2)c1)N1CCCCC1` to `O=C(c1cccc(CN2CCN(c3cccc(C(F)(F)F)c3)CC2)c1)N1CCCCC1`, the Ki rises from 11.4 nM to 562 nM (49-fold).

`CC(C)Oc1ccccc1C1(O)CCN(Cc2cccc(C(=O)N3CCCCC3)c2)CC1` and `CC(C)Oc1ccccc1N1CCN(C(C)c2cccc(C(=O)N3CCCCC3)c2)CC1` (configuration not stated) are within 1.5-fold of each other in Ki: 110 nM for the first, 87 nM for the second.

First: O=C(c1cccc(CN2CCN(c3ccc4ccoc4c3)CC2)c1)N1CCCCC1
Second: CC(C)Oc1ccccc1N1CCN(CCCCc2ccc(C(=O)N3CCCCC3)cc2)CC1
The Ki of the first is 22-fold lower: 13 nM for the first, 284 nM for the second.

Compound `CCCCN(CCCC)C(=O)c1cccc(CN2CCN(c3ccccc3OC(C)C)CC2)c1` has a Ki of 3.3 nM.

In the case of `O=C(c1cccc(CN2CCN(CCO)CC2)c1)N1CCCCCC1`, the Ki is reported as > 1000 nM.
With `O=C(c1cccc(CN2CCN(c3cccc([N+](=O)[O-])c3)CC2)c1)N1CCCCC1` the Ki was > 1000 nM.
With `COCCN1CCN(Cc2cccc(C(=O)N3CCCCCC3)c2)CC1` the Ki was > 1000 nM.
